Active and inactive are the calls of the source. No cut-off for these calls is given here. Some results are limits rather than exact numbers.

Experimental findings from ChEMBL document CHEMBL5325455, “Daphnanes diterpenes from the latex of Hura crepitans L. and their PKCζ-dependent anti-proliferative activity on colorectal cancer cells” (Bioorg Med Chem, 2023) are described below.

Assay [1] has as its system Caco-2. In words: Upregulation of PKCdelta protein expression in human Caco-2 cells at 1 ug/ml incubated for 48 hrs by Western blot analysis. It counts as functional, cell-based. Conditions: dose 1.0 µg/ml. In short, it runs like this:
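Caco-2 cells, 0.25 × 10^6 per well, seeded 48 h before treatment; DMSO vehicle control. Optional 15 min pretreatment with 0.2 µM Gö6976. Cells lysed on ice after 48 h in pH 7.4 Tris/NaCl/Triton/EDTA buffer with protease and phosphatase inhibitors. 30 µg protein run on 4–15% SDS-PAGE, blotted to nitrocellulose, ECL detection. pSer664 and total PKCδ probed, ratio quantified, actin as loading control; one experiment.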
(In general: A western blot detects proteins with antibodies after separation by electrophoresis.)

Assay [2] relates to Caco-2. In words: Cytotoxicity against human Caco-2 cells assessed as cell death. The class given is functional, cell-based.
In assay [3] the test system is Caco-2. The experiment in a line: Cytostatic activity against human Caco-2 cells assessed as inhibition of cell growth at 1 ug/ml incubated for 48 hrs by MTS assay relative to control. It counts as functional. In short, it runs like this: (§1)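 Caco-2 cells were seeded at 40 000/well 48 h before dosing. Compound was diluted from a 10 mg/mL DMSO stock into medium (0.125, 0.5 or 1 µg/mL final; DMSO ≤0.01%) and added in triplicate for 48 h. Viability was read by MTS absorbance at 490 nm and expressed relative to the DMSO control.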
A general note: Tetrazolium dyes change colour on reduction, which living cells bring about.

For another assay, the system named is SARS-CoV-2. In words: Antiviral activity against SARS-CoV-2 assessed as reduction in progeny production measured 24 hrs post infection by PFU assay. It counts as functional, organism-based. Conditions: Severe acute respiratory syndrome coronavirus 2, 24 h.
The subject of assay [4] is Caco-2. The experiment in a line: Cytostatic activity against human Caco-2 cells assessed as inhibition of cell growth at 1 ug/ml incubated for 48 hrs by MTS assay. The class given is functional, cell-based. Conditions: dose 1.0 µg/ml. In short, it runs like this:
as §1

A further assay concerns Zika virus. In words: Antiviral activity against ZIKV expressing GFP reporter gene measured 24 hrs post infection. It counts as functional, organism-based. Put shortly: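 Cells in 96-well plates were exposed to serial concentrations starting at 50 µg/mL and infected with GFP-reporter Zika virus at MOI 1. At 24 h post-infection, cells were fixed in 3.7% PFA and GFP-positive cells were counted by flow cytometry.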
For orientation: Reporter assays use an easily measured gene product as a stand-in for the process of interest.

For assay [5], the system named is Colorectal epithelial cell. The experiment in a line: Cytostatic activity against human Colorectal epithelial cells isolated from patient with well-differentiated colonic adenocarcinoma and undergone nine courses of chemotherapy cultured as organoids at 1 ug/ml incubated for 48 hrs by CellTiter-Glo luminescence assay. The class given is functional, cell-based. Conditions: dose 1.0 µg/ml. Put shortly:
(§2)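 Primary colonic epithelial cells (3 control and 2 CRC patients) were expanded as organoids or spheroids in Matrigel with EGF/noggin/Wnt3a/R-spondin medium. Single cells were seeded at 2500/well and allowed 48 h to form colonoids, then exposed for 48 h at 0.01, 0.1 or 1 µg/mL, with 5FdU at 1 µg/mL as positive control. Viability was read by CellTiter-Glo luminescence versus DMSO or medium control.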

The subject of assay [6] is Colorectal epithelial cell. In words: Cytostatic activity against human Colorectal epithelial cells isolated from left colon of patient with sigmoido-vaginal fistula for diverticulitis cultured as organoids at 1 ug/ml incubated for 48 hrs by CellTiter-Glo luminescence assay. The class given is functional, cell-based. The settings on record: dose 1.0 µg/ml. Put shortly: as §2

Assay [7] deals with Colorectal epithelial cell. In words: Cytostatic activity against human Colorectal epithelial cells isolated from patient with well-differentiated colonic adenocarcinoma cultured as organoids at 1 ug/ml incubated for 48 hrs by CellTiter-Glo luminescence assay. Conditions: dose 1.0 µg/ml. The class given is functional, cell-based. Put shortly:
as §2

Assay [8] deals with Colorectal epithelial cell. The experiment in a line: Cytostatic activity against human Colorectal epithelial cells isolated from left colon of patient with recurrent diverticulitis cultured as organoids at 1 ug/ml incubated for 48 hrs by CellTiter-Glo luminescence assay. It counts as functional, cell-based. The settings on record: dose 1.0 µg/ml. In short, it runs like this:
as §2

In assay [9] the test system is Colorectal epithelial cell. The experiment in a line: Cytostatic activity against human Colorectal epithelial cells isolated from patient with fistulized sigmoiditis cultured as organoids at 1 ug/ml incubated for 48 hrs by CellTiter-Glo luminescence assay. The class given is functional, cell-based. The settings on record: dose 1.0 µg/ml. Put shortly:
as §2

On to `Cn1c2ccccc2c2c3c(c4c5ccccc5n(CCC#N)c4c21)CNC3=O`, for which the outcome in the assay on Caco-2 [1] was Active.

Take `C=C(C)[C@]12C[C@@H](C)[C@@]34O[C@](/C=C/C=C\C(=O)CCCCCCCC)(O[C@@H]1[C@@H]3[C@@H]1O[C@]1(CO)[C@@H](O)[C@]1(O)C(=O)C(C)=C[C@H]14)O2`: the result with Caco-2 [2] was inactive. In addition, in the assay on Caco-2 [3], the inhibition (as a rule, the drop in the measured response relative to a control, in per cent) at 1 µg/mL is around 25%.

Regarding `C=C(C)[C@]1(O)C[C@@H](C)[C@]2(O)[C@H]([C@H]1O)[C@@H]1O[C@]1(COC(=O)CCCCCCCCCC(C)/C=C/CCCCC)[C@@H](O)[C@]1(O)C(=O)C(C)=C[C@H]12` (stereo not given in full), the results for the half-inhibitory concentration (IC50) in the assay with SARS-CoV-2 and in the assay with Zika virus were 34.2 µM and above 50 µM, respectively. For the same compound, the outcome in the assay with Caco-2 [2] and in the assay on Caco-2 [4] was inactive.

For `C=C(C)[C@]12C[C@@H](C)[C@@]34O[C@](/C=C/C=C/C(=O)CCCCCCCC)(O[C@@H]1[C@@H]3[C@@H]1O[C@]1(CO)[C@@H](O)[C@]1(O)C(=O)C(C)=C[C@H]14)O2`, the IC50 (usually the concentration needed to halve the response being measured) in the assay with SARS-CoV-2 was 50.2 µM; with Zika virus, above 50 µM. The result with Caco-2 [2] was inactive. Also, in the assay with Caco-2 [3], the inhibition at 1 µg/mL was around 25%.

In the case of `C=C(C)[C@]12C[C@@H](C)[C@@]34O[C@](/C=C/C=C/[C@H](O)CCCCCCCC)(O[C@@H]1[C@@H]3[C@@H]1O[C@]1(CO)[C@@H](O)[C@]1(O)C(=O)C(C)=C[C@H]14)O2`, in the assay with Caco-2 [2], the result was inactive. Besides, in the assay with Caco-2 [3], the inhibition at 1 µg/mL is around 25%.

In the case of `O=c1[nH]c(=O)n([C@H]2C[C@H](O)[C@@H](CO)O2)cc1F`, the result in [5], in [6], in assay [7], in assay [8] and in assay [9] was inactive.

`C=C(C)[C@]12C[C@@H](C)[C@@]34O[C@](/C=C/[C@H](O)[C@@H](O)CCCCCCCCC)(O[C@@H]1[C@@H]3[C@@H]1O[C@]1(CO)[C@@H](O)[C@]1(O)C(=O)C(C)=C[C@H]14)O2`: the outcome in the assay with Caco-2 [2] was inactive. Moreover, the result with Caco-2 [4] was Active.
